This note sets out measurements from PMC6815263 (European journal of medicinal chemistry, 2019).

The term Ki denotes the dissociation constant of the complex between target and ligand, obtained from inhibition or displacement.

Chain of mu-opioid receptor (MOR) (P35372 whole entry, species assumed): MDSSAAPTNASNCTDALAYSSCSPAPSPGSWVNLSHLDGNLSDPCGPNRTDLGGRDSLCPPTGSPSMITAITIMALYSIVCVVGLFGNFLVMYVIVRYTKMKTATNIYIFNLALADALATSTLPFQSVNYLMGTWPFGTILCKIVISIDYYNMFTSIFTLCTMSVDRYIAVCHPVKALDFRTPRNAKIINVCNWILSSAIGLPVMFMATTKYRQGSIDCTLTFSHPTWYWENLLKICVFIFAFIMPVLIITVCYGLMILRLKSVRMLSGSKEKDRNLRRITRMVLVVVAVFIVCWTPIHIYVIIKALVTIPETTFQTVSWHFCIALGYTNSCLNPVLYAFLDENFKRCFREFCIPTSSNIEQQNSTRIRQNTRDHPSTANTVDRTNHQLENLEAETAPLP

The test system of one test is ICR mice. Put plainly: Formalin test. It is filed as in vivo, mouse. The following applies: 40 mg/kg i.p., formalin assay phase 2. The essentials: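 Male ICR mice (20-25 g, groups of 6-8) were housed at 22 ± 2 °C and 50 ± 5% humidity and acclimated to the chamber for at least 5 min. Test compound was given i.p. 30 min before 20 μL of 2% formalin in 0.9% saline was injected into the dorsal right hindpaw. Licking/biting time (s) was summed per 5-min block over 30 min: early phase 0-5 min, late phase 20-30 min.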
As to `CN(C)C1(Cc2ccccc2)CCN(c2cc(C(F)(F)F)ccc2CNC(=O)Nc2cccc3ncccc23)CC1` [compound 49, 1-(2-(4-Benzyl-4-(dimethylamino)piperidin-1-yl)-4-(trifluoromethyl)benzyl)-3-(quinolin-5-yl)urea], the “inhibition of pain behavior in phase 2” value is “completely”.

The target in a further test is human TRPV1 (Homo sapiens, UniProt Q8NER1). Put plainly: 45Ca2+ uptake assay, antagonism of capsaicin. The test is classed as cell-based.
Chain of human TRPV1 (Q8NER1 whole entry): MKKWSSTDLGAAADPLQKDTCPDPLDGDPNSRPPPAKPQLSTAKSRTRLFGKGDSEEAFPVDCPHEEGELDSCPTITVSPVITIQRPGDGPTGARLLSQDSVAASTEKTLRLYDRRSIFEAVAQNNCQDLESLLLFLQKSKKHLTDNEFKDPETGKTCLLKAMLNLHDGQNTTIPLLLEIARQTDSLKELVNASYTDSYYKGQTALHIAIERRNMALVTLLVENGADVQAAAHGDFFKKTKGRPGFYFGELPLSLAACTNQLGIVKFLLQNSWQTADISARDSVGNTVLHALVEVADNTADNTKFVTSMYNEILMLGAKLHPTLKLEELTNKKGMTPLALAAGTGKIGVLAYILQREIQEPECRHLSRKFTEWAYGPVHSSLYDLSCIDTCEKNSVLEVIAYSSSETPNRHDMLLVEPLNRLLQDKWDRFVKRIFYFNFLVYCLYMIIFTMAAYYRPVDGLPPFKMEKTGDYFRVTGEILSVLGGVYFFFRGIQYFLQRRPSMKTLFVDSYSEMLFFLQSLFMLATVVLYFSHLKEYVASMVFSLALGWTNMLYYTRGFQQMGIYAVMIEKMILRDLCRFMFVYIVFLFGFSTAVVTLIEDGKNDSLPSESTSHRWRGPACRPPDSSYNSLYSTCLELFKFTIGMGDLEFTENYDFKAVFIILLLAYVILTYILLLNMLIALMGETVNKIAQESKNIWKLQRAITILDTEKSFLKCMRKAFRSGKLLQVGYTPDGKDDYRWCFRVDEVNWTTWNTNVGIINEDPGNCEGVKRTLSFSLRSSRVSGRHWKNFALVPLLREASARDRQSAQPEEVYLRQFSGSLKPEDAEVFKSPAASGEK
Conditions: not given
`CN(C)C1(Cc2ccccc2)CCN(c2cc(C(F)(F)F)ccc2CNC(=O)Nc2ccc3ccncc3c2)CC1` [compound 45, 1-(2-(4-Benzyl-4-(dimethylamino)piperidin-1-yl)-4-(trifluoromethyl)benzyl)-3-(isoquinolin-7-yl)urea] showed a Ki of 56.1 nM. Molecule `CN(C)C1(Cc2ccccc2)CCN(c2cc(C(F)(F)F)ccc2CNC(=O)Nc2cccc3cnccc23)CC1` [compound 48, 1-(2-(4-Benzyl-4-(dimethylamino)piperidin-1-yl)-4-(trifluoromethyl)benzyl)-3-(isoquinolin-5-yl)urea] registered a Ki of 8.8 nM.

In the case of `CN(C)C1(Cc2ccccc2)CCN(c2cc(C(F)(F)F)ccc2CNC(=O)Nc2ccc(CNS(C)(=O)=O)c(F)c2)CC1` [compound 15, N-(4-(3-(2-(4-Benzyl-4-(dimethylamino)piperidin-1-yl)-4-(trifluoromethyl)benzyl)-ureido)-2-fluorobenzyl)methanesulfonamide], the affinity corresponds to a Ki of 25 nM.

In the case of `CC(C(=O)NCc1ccc(C(F)(F)F)cc1N1CCC(Cc2ccccc2)(N(C)C)CC1)c1ccc(NS(C)(=O)=O)c(F)c1` (centres unmarked) [compound 11, N-(2-(4-Benzyl-4-(dimethylamino)piperidin-1-yl)-4-(trifluoromethyl)benzyl)-2-(3-fluoro-4-(methylsulfonamido)phenyl)propanamide], the affinity corresponds to a Ki of 8.2 nM. For the molecule `CN(C)C1(Cc2ccccc2)CCN(c2cc(C(F)(F)F)ccc2CNC(=O)Nc2ccc3cccnc3c2)CC1` [compound 44, 1-(2-(4-Benzyl-4-(dimethylamino)piperidin-1-yl)-4-(trifluoromethyl)benzyl)-3-(quinolin-7-yl)urea], the affinity corresponds to a Ki of 42 nM. Consider `CC1CCN(c2nc(C(F)(F)F)ccc2CNC(=O)[C@@H](C)c2ccc(NS(C)(=O)=O)c(F)c2)CC1` [compound 1, reference compound], for which the affinity, expressed as Ki, was 2.22 nM. Against the preceding molecule, the Ki is about 19-fold lower. `CN(C)C1(Cc2ccccc2)CCN(c2cc(C(F)(F)F)ccc2CNC(=O)Nc2ccc3c(c2)OCC3)CC1` [compound 33, 1-(2-(4-Benzyl-4-(dimethylamino)piperidin-1-yl)-4-(trifluoromethyl)benzyl)-3-(2,3-dihydrobenzofuran-6-yl)urea] returned an inhibition constant (Ki) of 31.3 nM. Turning to `CN(C)C1(Cc2ccccc2)CCN(c2cc(C(F)(F)F)ccc2CNC(=O)Nc2cccc3[nH]c(=O)ccc23)CC1` [compound 35, 1-(2-(4-Benzyl-4-(dimethylamino)piperidin-1-yl)-4-(trifluoromethyl)benzyl)-3-(2-oxo-1,2-dihydroquinolin-5-yl)urea], the Ki is 30.6 nM.

The molecule `CN(C)C1(Cc2ccccc2)CCN(c2cc(C(F)(F)F)ccc2CNC(=O)Nc2ccc3cnccc3c2)CC1` [compound 46, 1-(2-(4-Benzyl-4-(dimethylamino)piperidin-1-yl)-4-(trifluoromethyl)benzyl)-3-(isoquinolin-6-yl)urea] came in with a Ki of 156 nM. `CN(C)C1(Cc2ccccc2)CCN(c2cc(C(F)(F)F)ccc2CNC(=O)Nc2ccc(CO)c(F)c2)CC1` [compound 23, 1-(2-(4-Benzyl-4-(dimethylamino)piperidin-1-yl)-4-(trifluoromethyl)benzyl)-3-(3-fluoro-4-(hydroxymethyl)phenyl)urea]: the Ki was found to be 81 nM. In turn, `CN(C)C1(Cc2ccccc2)CCN(c2cc(C(F)(F)F)ccc2CNC(=O)Nc2cccc3ccncc23)CC1` [compound 47, 1-(2-(4-Benzyl-4-(dimethylamino)piperidin-1-yl)-4-(trifluoromethyl)benzyl)-3-(isoquinolin-8-yl)urea] came in with a Ki of 18.7 nM.

Turning to `CN(C)C1(Cc2ccccc2)CCN(c2cc(C(F)(F)F)ccc2CNC(=O)NCc2ccc(NS(C)(=O)=O)c(F)c2)CC1` [compound 17, N-(4-((3-(2-(4-Benzyl-4-(dimethylamino)piperidin-1-yl)-4-(trifluoromethyl)benzyl)-ureido)-methyl)-2-fluorophenyl)methanesulfonamide], the Ki is 85.9 nM.

A further test concerns the target mu-opioid receptor (MOR) (Homo sapiens, UniProt P35372). Put plainly: MOR binding competition assay with [3H]DAMGO. The following applies: MOR binding Ki relative to morphine.
Turning to `CN(C)C1(Cc2ccccc2)CCN(c2cc(C(F)(F)F)ccc2CNC(=O)Nc2cccc3ncccc23)CC1` [compound 49, 1-(2-(4-Benzyl-4-(dimethylamino)piperidin-1-yl)-4-(trifluoromethyl)benzyl)-3-(quinolin-5-yl)urea], the “fold less potent than morphine (MOR Ki)” value was 5 fold.
